# Data published in ChEMBL document CHEMBL1145824, “Simplified discodermolide analogues: synthesis and biological evaluation of 4-epi-7-dehydroxy-14,16-didemethyl-(+)-discodermolides as microtubule-stabilizing agents” (J Med Chem, 2003).
# pIC50: −log10 of the molar value.
# How the values were obtained:
# [1] = system: A549; experiment: Antiproliferative potency determined as inhibitory concentration against A549 cells; assay type: functional, cell-based; conditions: Homo sapiens
# Method in brief: (§1)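 MTS growth-inhibition assay. Cells seeded at 500-2000/well, attached and grown 48 h, then given agent or vehicle (4% DMSO) for 72 h continuous exposure. A time-zero plate was read. Initial 5-fold dilution screen, then 2-fold dilutions (five concentrations) centred on the estimated GI50, in quadruplicate. Read-out A490 minus A630 with phenazine methanesulfonate as electron acceptor. Mean ± SD, N = 4 over 10 concentrations.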
# [2] = Inhibitory concentration against […] (breast) cells; assay type: functional; conditions: Homo sapiens
# Method in brief: (§2)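 Cells plated at 500-2000/well, allowed to attach and grow 48 h, then exposed continuously for 72 h to vehicle (4% DMSO) or agent. Initial screen at 5-fold dilutions; GI50 then set by a repeat screen of five 2-fold dilutions centred on the estimate, in quadruplicate. A time-zero plate was included. Cell number was read by MTS/phenazine methanesulfonate absorbance (490 minus 630 nm). Values are means ± SD, N=4.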
# [3] = system: PC-3; experiment: Inhibitory concentration against PC3 (prostate) cells; assay type: functional; conditions: Homo sapiens; method in brief: as §2
# [4] = system: 2008; experiment: Inhibitory concentration against 2008 (ovarian) cells; assay type: functional; conditions: Homo sapiens; method in brief: as §2
# [5] = Percent competition for binding to preformed microtubules by 4 uM as against 2 uM of 3[H]paclitaxel; assay type: functional
# Method in brief: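 Microtubules preformed from 2 µM bovine brain tubulin with 20 µM ddGTP in monosodium glutamate, 30 min at 37 °C. Then 2 µM [3H]paclitaxel plus 4 µM agent (final concentrations) was added for 30 min at 37 °C. Samples were centrifuged at 14000 rpm for 20 min at room temperature, and supernatant radioactivity was counted. Bound = total minus free, normalized to the no-inhibitor control.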
# [6] = system: tubulin (Bos taurus); experiment: Percent assembly of bovine brain tubulin induced by compound at 10 uM versus that caused by 10 uM paclitaxel
# [7] = Antiproliferative potency determined as inhibitory concentration against MG63 cells; assay type: functional, cell-based; conditions: Homo sapiens, MG-63; method in brief: as §1
SMILES,pIC50 [1],GI50 [2] [nM],GI50 [3] [nM],GI50 [4] [nM],Activity [5] [%],Activity [6] [%],pIC50 [7]
C=C/C=C\C(C)C(OC(N)=O)[C@@H](C)[C@H](OC(C)=O)C(C)C/C(C)=C\C(C)[C@@H](O)[C@@H](C)/C=C\C(O)C[C@@H]1OC(=O)[C@H](C)[C@@H](OC(C)=O)[C@H]1C (stereo partly drawn),6.28,,,,,,
CC(=O)O[C@H]1C(=O)[C@@]2(C)[C@H]([C@H](OC(=O)c3ccccc3)[C@]3(O)C[C@H](OC(=O)[C@H](O)[C@@H](NC(=O)c4ccccc4)c4ccccc4)C(C)=C1C3(C)C)[C@]1(OC(C)=O)CO[C@@H]1C[C@@H]2O [PACLITAXEL],8.85,2.4,15,9.2,37,100,
C=C/C=C\C(C)C(OC(N)=O)[C@@H](C)[C@H](O)CC/C(C)=C\C(C)[C@@H](O)[C@@H](C)/C=C\C(O)C[C@@H]1OC(=O)[C@H](C)[C@@H](O)[C@H]1C (stereo partly drawn),,,,,,,8.00
C=C/C=C\C(C)C(OC(N)=O)[C@@H](C)[C@H](O)[C@@H](C)C/C(C)=C\C(C)[C@@H](O)[C@@H](C)/C=C\C(O)C[C@@H]1OC(=O)C(C)=C[C@H]1C (stereo partly drawn),8.74,,,,,,
C=C/C=C\C(C)C(OC(N)=O)[C@@H](C)[C@H](O)[C@@H](C)C/C(C)=C\C(C)[C@@H](O)[C@@H](C)/C=C\C(O)C[C@@H]1OC(=O)[C@H](C)[C@@H](O)[C@H]1C (stereo partly drawn),8.42,16,67,72,64,>100,8.22
C=C/C=C\C(C)C(OC(N)=O)[C@@H](C)[C@H](O)[C@@H](C)C/C=C\C(C)[C@@H](O)[C@@H](C)/C=C\C(O)C[C@@H]1OC(=O)C(C)[C@@H](O)[C@H]1C (stereo partly drawn),8.11,,,,,,
C=C/C=C\C(C)C(OC(N)=O)[C@@H](C)[C@H](O)C(C)C/C(C)=C\C(C)[C@@H](O)[C@@H](C)/C=C\C(C[C@@H]1OC(=O)[C@H](C)[C@@H](OC(C)=O)[C@H]1C)OC(C)=O (stereo partly drawn),9.10,,,,,,
C=C/C=C\C(C)C(OC(N)=O)[C@@H](C)[C@H](O)[C@@H](C)C/C=C/C(C)[C@@H](O)[C@@H](C)/C=C\C(O)C[C@@H]1OC(=O)C(C)[C@@H](O)[C@H]1C (stereo partly drawn),6.31,,,,,,
C=C/C=C\C(C)C(OC(N)=O)[C@@H](C)[C@H](O)C(C)C/C(C)=C\C(C)[C@@H](O)[C@@H](C)/C=C\C(O)C[C@@H]1OC(=O)[C@H](C)[C@@H](OC(C)=O)[C@H]1C (stereo partly drawn),8.42,,,,,,
COCO[C@H]1[C@@H](C)[C@H](CC/C=C\[C@H](C)[C@H](O)[C@@H](C)/C=C\CC[C@@H](O)[C@H](C)COC(N)=O)OC(=O)[C@@H]1C,,30000,> 50000,> 50000,13,<5,
C=C/C=C\C(C)C(OC(N)=O)[C@@H](C)[C@H](O)C(C)C/C(C)=C\C(C)[C@@H](O)[C@@H](C)/C=C\C(C[C@@H]1OC(=O)[C@H](C)[C@@H](O)[C@H]1C)OC(C)=O (stereo partly drawn),9.10,,,,,,
C=C/C=C\[C@H](C)[C@H](OC(N)=O)[C@@H](C)[C@H](O)CC/C=C\C(C)[C@@H](O)[C@@H](C)/C=C\CC[C@@H]1O[C@@H](OC)[C@H](C)[C@@H](OCOC)[C@@H]1C (stereo partly drawn),,3400,15000,4700,19,11,
CCCCCC(C)(C)[C@H](OC(N)=O)[C@@H](C)[C@H](O)CC/C=C\C(C)[C@@H](O)[C@@H](C)/C=C\CC[C@@H]1O[C@@H](OC)[C@H](C)[C@@H](OCOC)[C@@H]1C (stereo partly drawn),,23000,38000,42000,15,9,
C=C/C=C\C(C)C(OC(N)=O)[C@@H](C)[C@H](O)C(C)C/C(C)=C\C(C)[C@@H](OC(C)=O)[C@@H](C)/C=C\C(O)C[C@@H]1OC(=O)[C@H](C)[C@@H](OC(C)=O)[C@H]1C (stereo partly drawn),6.79,,,,,,
C=C/C=C\[C@H](C)[C@H](OC(N)=O)[C@@H](C)[C@H](O)[C@@H](C)C/C(C)=C\[C@H](C)[C@@H](O)[C@@H](C)/C=C\[C@@H](O)C[C@@H]1OC(=O)[C@H](C)[C@@H](O)[C@H]1C [DISERMOLIDE],,2600,3000,1500,32,14,
C=C/C=C\[C@H](C)[C@H](OC(N)=O)[C@@H](C)[C@H](O)CC/C=C\C(C)[C@@H](O)[C@@H](C)/C=C\CC[C@@H]1OC(=O)[C@H](C)[C@@H](OCOC)[C@@H]1C (stereo partly drawn),,870,1800,650,57,27,
CCCCCC[C@H](OC(N)=O)[C@@H](C)[C@H](O)CC/C=C\C(C)[C@@H](O)[C@@H](C)/C=C\CC[C@@H]1O[C@@H](OC)[C@H](C)[C@@H](OCOC)[C@@H]1C (stereo partly drawn),,24000,> 50000,29000,9,6,
C=C/C=C\[C@H](C)[C@H](OC(N)=O)[C@@H](C)[C@H](O)CC/C=C\C(C)[C@@H](O)[C@@H](C)/C=C\CC[C@@H]1OC(=O)[C@H](C)[C@@H](O)[C@@H]1C (stereo partly drawn),,2100,7500,5200,21,11,
C=C/C=C\C(C)C(OC(N)=O)[C@@H](C)[C@H](O)[C@@H](C)C/C(C)=C\C(C)[C@@H](O)[C@@H](C)/C=C\CC[C@@H]1OC(=O)C=C[C@H]1C (stereo partly drawn),7.94,,,,,,
